According to ChEMBL document CHEMBL3421541, “Benzaldehyde Schiff bases regulation to the metabolism, hemolysis, and virulence genes expression in vitro and their structure-microbicidal activity relationship” (2015):
≈ marks a conversion by molar mass, not a printed value. Calls of active or inactive are those of the source.

How the values were obtained:
Escherichia coli [1] = assay: Antibacterial activity against Escherichia coli assessed as growth inhibition at 100 umol/L after 8 hrs by ELISA plate reader analysis relative to control; format: functional; details: read-out: GI
Procedure, shortened: (§1)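 Bacteria were seeded at 1×10^5 CFU/mL in LB, and compound was added to 100 µmol/L final. Compounds came from DMSO stock, with DMSO ≤1% (v/v) final. Cultures were shaken at 37 °C for 8 h and read at OD450. Inhibition % = (OD vehicle control − OD sample)/OD vehicle control × 100. Values are the mean of three independent experiments.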

Escherichia coli [2] = assay: Antibacterial activity against Escherichia coli assessed as lowest concentration required to reduce growth by 1% after 8 hrs by ELISA plate reader analysis relative to control; format: functional
Procedure, shortened: (§2)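 MBC was found by broth microdilution. Inocula of 1×10^5 CFU/mL in LB were shaken at 37 °C with a series of compound concentrations, then read at OD450. MBC was defined as the lowest concentration reducing growth by 1% versus the inoculum control. Three independent experiments were run.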

Escherichia coli [3] = assay: Upregulation of cysB gene expression in Escherichia coli at 50 umol/L after 8 hrs by real-time RT-PCR analysis relative to control; format: functional, organism-based
Procedure, shortened: (§3)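 E. coli at 2×10^7 CFU/mL in LB was exposed to 50 µmol/L compound, or LB alone, for 8 h at 37 °C. Total RNA was then analysed by TaqMan real-time RT-PCR or semi-quantitative RT-PCR. Transcripts were normalised to gapA. Fold change is relative to time-matched medium-only cultures.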

Escherichia coli [4] = assay: Upregulation of cysB gene expression in Escherichia coli at 50 umol/L after 8 hrs by semi-quantitative RT-PCR analysis relative to control; format: functional, organism-based; procedure, shortened: as §3
Escherichia coli [5] = assay: Upregulation of acrA gene expression in Escherichia coli at 50 umol/L after 8 hrs by real-time RT-PCR analysis relative to control; format: functional, organism-based; procedure, shortened: as §3
Escherichia coli [6] = assay: Upregulation of acrA gene expression in Escherichia coli at 50 umol/L after 8 hrs by semi-quantitative RT-PCR analysis relative to control; format: functional, organism-based; procedure, shortened: as §3
Escherichia coli [7] = assay: Downregulation of tsh gene expression in Escherichia coli at 50 umol/L after 8 hrs by real-time RT-PCR analysis relative to control; format: functional, organism-based; procedure, shortened: as §3
Escherichia coli [8] = assay: Downregulation of IroD gene expression in Escherichia coli at 50 umol/L after 8 hrs by real-time RT-PCR analysis relative to control; format: functional, organism-based; procedure, shortened: as §3
Escherichia coli [9] = assay: Downregulation of tsh gene expression in Escherichia coli at 50 umol/L after 8 hrs by semi-quantitative RT-PCR analysis relative to control; format: functional, organism-based; procedure, shortened: as §3
Escherichia coli [10] = assay: Downregulation of IroD gene expression in Escherichia coli at 50 umol/L after 8 hrs by semi-quantitative RT-PCR analysis relative to control; format: functional, organism-based; procedure, shortened: as §3
Staphylococcus aureus [11] = assay: Antibacterial activity against Staphylococcus aureus assessed as growth inhibition at 100 umol/L after 8 hrs by ELISA plate reader analysis relative to control; format: functional; details: read-out: GI; procedure, shortened: as §1
Staphylococcus aureus [12] = assay: Antibacterial activity against Staphylococcus aureus assessed as lowest concentration required to reduce growth by 1% after 8 hrs by ELISA plate reader analysis relative to control; format: functional; procedure, shortened: as §2
Staphylococcus aureus [13] = assay: Downregulation of hla gene expression in Staphylococcus aureus at 50 umol/L after 8 hrs by real-time RT-PCR analysis relative to control; format: functional, organism-based
Procedure, shortened: (§4)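 S. aureus ATCC 25923 at 2×10^7 CFU/mL in LB was exposed to 50 µmol/L compound, or LB alone, for 8 h at 37 °C. Total RNA was analysed by TaqMan real-time RT-PCR or semi-quantitative RT-PCR, normalised to gyrB. Fold change is versus time-matched medium-only cultures, with data pooled from three experiments.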

Staphylococcus aureus [14] = assay: Downregulation of hla gene expression in Staphylococcus aureus at 50 umol/L after 8 hrs by semi-quantitative RT-PCR analysis relative to control; format: functional, organism-based; procedure, shortened: as §4
Staphylococcus aureus [15] = assay: Upregulation of sbi gene expression in Staphylococcus aureus at 50 umol/L after 8 hrs by real-time RT-PCR analysis relative to control; format: functional, organism-based; procedure, shortened: as §4
Staphylococcus aureus [16] = assay: Upregulation of sbi gene expression in Staphylococcus aureus at 50 umol/L after 8 hrs by semi-quantitative RT-PCR analysis relative to control; format: functional, organism-based; procedure, shortened: as §4
Staphylococcus aureus [17] = assay: Downregulation of mecA gene expression in Staphylococcus aureus at 50 umol/L after 8 hrs by real-time RT-PCR analysis relative to control; format: functional; procedure, shortened: as §4
Staphylococcus aureus [18] = assay: Downregulation of mecA gene expression in Staphylococcus aureus at 50 umol/L after 8 hrs by semi-quantitative RT-PCR analysis relative to control; format: functional; procedure, shortened: as §4
Staphylococcus aureus [19] = assay: Downregulation of saeR gene expression in Staphylococcus aureus at 50 umol/L after 8 hrs by real-time RT-PCR analysis relative to control; format: functional, organism-based; procedure, shortened: as §4
Staphylococcus aureus [20] = assay: Downregulation of saeR gene expression in Staphylococcus aureus at 50 umol/L after 8 hrs by semi-quantitative RT-PCR analysis relative to control; format: functional, organism-based; procedure, shortened: as §4
Bacillus subtilis [21] = assay: Antibacterial activity against Bacillus subtilis assessed as growth inhibition at 100 umol/L after 8 hrs by ELISA plate reader analysis relative to control; format: functional; details: read-out: GI; procedure, shortened: as §1
Bacillus subtilis [22] = assay: Antibacterial activity against Bacillus subtilis assessed as lowest concentration required to reduce growth by 1% after 8 hrs by ELISA plate reader analysis relative to control; format: functional; procedure, shortened: as §2

O=C(N/N=C/c1cc(Br)ccc1O)c1ccncc1
inhibition of growth at 100 µM (Escherichia coli [1]): 95.8% | MBC (Escherichia coli [2]): 3.2 µM (≈ 1.02 µg/mL) | Activity (Escherichia coli [3]): Active | Activity (Escherichia coli [4]): Active | Activity (Escherichia coli [5]): Active | Activity (Escherichia coli [6]): Active | Activity (Escherichia coli [7]): Active | Activity (Escherichia coli [8]): Active | Activity (Escherichia coli [9]): Active | Activity (Escherichia coli [10]): Active

CC(C)(C)c1cc(/C=N/NC(=O)c2ccccc2O)c(O)c(C(C)(C)C)c1
inhibition of growth at 100 µM (Escherichia coli [1]): 13.9% | inhibition of growth at 100 µM (Staphylococcus aureus [11]): 70.9% | MBC (Staphylococcus aureus [12]): 19 µM (≈ 7 µg/mL) | Activity (Staphylococcus aureus [13]): Active | Activity (Staphylococcus aureus [14]): Active | Activity (Staphylococcus aureus [15]): Active | Activity (Staphylococcus aureus [16]): Active | fold change (FC) (Staphylococcus aureus [17]): 2 | fold change (FC) (Staphylococcus aureus [18]): 2 | Activity (Staphylococcus aureus [19]): Active | Activity (Staphylococcus aureus [20]): Active

O=C(N/N=C/c1ccccc1O)c1ccccc1O
inhibition of growth at 100 µM (Escherichia coli [1]): 11.8%

CC(C)(C)c1cc(/C=N/NC(=O)COc2ccc(Cl)cc2)c(O)c(C(C)(C)C)c1
inhibition of growth at 100 µM (Escherichia coli [1]): 10.5% | inhibition of growth at 100 µM (Bacillus subtilis [21]): 19.7%

CN[C@@H]1[C@H](O[C@H]2[C@H](O[C@H]3[C@H](O)[C@@H](O)[C@H](N=C(N)N)[C@@H](O)[C@@H]3N=C(N)N)O[C@@H](C)[C@]2(O)C=O)O[C@@H](CO)[C@H](O)[C@H]1O [STREPTOMYCIN]
inhibition of growth at 100 µM (Bacillus subtilis [21]): 94.1% | inhibition of growth at 100 µM (Staphylococcus aureus [11]): 97% | MBC (Bacillus subtilis [22]): 2.1 µM (≈ 1.22 µg/mL) | MBC (Staphylococcus aureus [12]): 1.3 µM (≈ 0.756 µg/mL)
